pIC50: −log10 of the molar value. Active and inactive are the calls of the source.
What was measured:
[1] = test system: Trypanosoma cruzi; assay: Antitrypanosomal activity against Trypanosoma cruzi CL Brener infected in BALB/c mouse assessed as decrease in plasmodial antibodies at 214 umol/kg/day, po for 14 days administered in cholesterol/surfactant/phosphate buffer measured on day 60 by ELISA; type: functional, organism-based; conditions: in the assay text read “anti-Trypanosoma cruzi antibodies” for “plasmodial antibodies”
Outline: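 Infected male BALB/c mice (n = 7/group) were dosed orally for 14 days from day 6 post-infection in cholesterol/surfactant/phosphate buffer pH 7.4 microemulsion; the control group received vehicle. Anti-T. cruzi antibodies were measured by ELISA (each serum tested twice) at days 30 and 60 post-infection and compared with untreated animals and a healthy-animal cutoff.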

[2] = Stability of the compound in aqueous solution assessed as compound remaining at 1 mM at 37 degC after 1 hr by TLC analysis in presence of rat liver microsomal fraction; conditions: microsomes, 1000 µM
Outline: (§1)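 Rat liver cytosolic (100 000g supernatant) and microsomal (100 000g pellet, washed and resuspended in Tris·HCl) fractions, fresh or stored at −80 °C; protein measured by BCA. Compound incubated with the fraction 1 h at 37 °C and analysed by TLC of extracts.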

[3] = test system: Mus musculus; assay: Toxicity in BALB/c mouse assessed as mortality at 100 mg/kg/day, po for 14 days; type: organism-based; design: route oral; conditions: in vivo, 336 h
Outline: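 Uninfected female BALB/c mice (n = 2/group) received intragastric gavage daily for 14 days in saline/Tween 80 (4:1). They were weighed and monitored daily, then sacrificed for macroscopic necropsy of organs.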

[4] = test system: Trypanosoma cruzi; assay: Antitrypanosomal activity against Trypanosoma cruzi CL Brener infected in BALB/c mouse assessed as mouse survival at 107 umol/kg/day, po for 14 days administered in cholesterol/surfactant/phosphate buffer measured up to 60 days relative to control; type: functional
Outline: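 Infected male BALB/c mice (30 days old, 25–30 g) were gavaged daily from day 6 postinfection for 14 days. Vehicle was a microemulsion of 10% cholesterol, 10% surfactant (soya phosphatidylcholine/sodium oleate/polyoxyl-40 hydrogenated castor oil) and 80% phosphate buffer pH 7.4. n = 7/group, with vehicle controls. Tail-vein parasitemia was taken weekly for 60 days and mortality recorded.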

[5] = test system: Salmonella typhimurium; assay: Mutagenic activity in Salmonella typhimurium TA102 at 3.09 to 250 ug/plate by Ames test; type: toxicity, organism-based; conditions: salmonella enterica subsp. enterica serovar typhimurium
Outline: (§2)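 Direct plate incubation on minimal glucose agar (Vogel-Bonner E). Compound toxicity to the bacteria was checked first. DMSO solutions were tested at five consecutive 3-fold dilutions, starting from the highest non-toxic dose, in triplicate, without metabolic activation. DMSO served as negative control. Revertants were counted manually; mutagenic = revertants at least double the negative control at two or more consecutive doses.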

[6] = Stability of the compound in aqueous solution assessed as compound remaining at 1 mM at pH 9 after 1 hr by TLC analysis; type: physicochemical; conditions: aqueous solution, pH 9; read-out: Stability
Outline: (§3)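 DMSO stocks diluted to final 1 mM in KCl·HCl pH 1.0, citrate pH 6.0, Tris·HCl pH 7.4 or borax·HCl pH 9.0 buffer. Incubated 1 h at 37 °C, then ethyl acetate extracts checked by TLC for decomposition products.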

[7] = test system: Salmonella typhimurium; assay: Mutagenic activity in Salmonella typhimurium TA100 at 0.003 to 0.2 ug/plate by Ames test; type: toxicity, organism-based; conditions: salmonella enterica subsp. enterica serovar typhimurium; outline: as §2
[8] = Stability of the compound in aqueous solution assessed as compound remaining at 1 mM at pH 1 after 1 hr by TLC analysis; type: physicochemical; conditions: read-out: Stability; outline: as §3
[9] = test system: Salmonella typhimurium; assay: Mutagenic activity in Salmonella typhimurium TA1537 at 3.09 to 250 ug/plate by Ames test in presence of mouse liver S9 fraction; type: toxicity, organism-based; conditions: salmonella enterica subsp. enterica serovar typhimurium
Outline: (§4)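 Plate-incorporation Ames test on minimal glucose agar with 500 μL Aroclor-treated mouse liver S9 added. DMSO solutions were tested at five consecutive 3-fold dilutions from the highest non-toxic dose, in triplicate, with a DMSO negative control. Revertants were counted manually; a compound was scored mutagenic when revertants were at least twice the negative control for two or more consecutive doses.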

[10] = test system: Trypanosoma cruzi; assay: Antitrypanosomal activity against Trypanosoma cruzi Tulahuen 2 epimastigotes assessed as growth inhibition after 5 days; type: functional, organism-based; conditions: Trypanosoma cruzi, Tulahuen 2, 120 h
Outline: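 Epimastigotes were grown axenically at 28 °C in BHI-tryptose with 5% FBS and seeded from a 5–7 day culture at 1 × 10⁶ cells/mL. Drug from a DMSO stock was added (final DMSO ≤0.4%; the control contained 0.4% DMSO). Duplicates were run. A600 was read at day 5, and % inhibition was calculated relative to day-0 and control readings. IC50 = concentration that halves the absorbance ratio.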

[11] = test system: Trypanosoma cruzi; assay: Antitrypanosomal activity against Trypanosoma cruzi CL Brener infected in BALB/c mouse assessed as peak of maximum parasitemia at 107 umol/kg/day, po for 14 days administered in saline and tween 80 measured up to 60 days relative to control; type: functional
Outline: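 Male BALB/c mice (30 days old, 25–30 g, SPF) were infected i.p. with 10³ blood trypomastigotes, n = 8/group. Daily oral gavage in saline/Tween 80 (4:1) ran for 14 days from day 6 post-infection; controls received vehicle only. Parasitemia was counted weekly in tail-vein blood by hemocytometer for 60 days, and survival was recorded.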

[12] = Selectivity index, ratio of IC50 for mouse J774.1 cells to IC50 for Trypanosoma cruzi Sylvio X-10 amastigotes; type: toxicity; conditions: read-out: Ratio IC50
Outline: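 J774.1 macrophages grown in DMEM with 10% heat-inactivated FCS and allowed to attach 48 h, then exposed 48 h at 37 °C to 12.5–400.0 μM. Triplicates. MTT 0.1 mg/mL for 3 h, read at 560 nm; IC50 by linear regression against the solvent control. SI = IC50 J774.1 / parasite IC50 (Sylvio X-10 amastigotes or Tulahuen 2 epimastigotes, the latter measured by A600 growth inhibition at day 5).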

[13] = test system: Salmonella typhimurium; assay: Mutagenic activity in Salmonella typhimurium TA1535 at 3.09 to 250 ug/plate by Ames test in presence of mouse liver S9 fraction; type: toxicity, organism-based; conditions: salmonella enterica subsp. enterica serovar typhimurium; outline: as §4
[14] = test system: Salmonella typhimurium; assay: Mutagenic activity in Salmonella typhimurium TA100 at 0.003 to 0.2 ug/plate by Ames test in presence of mouse liver S9 fraction; type: toxicity, organism-based; conditions: salmonella enterica subsp. enterica serovar typhimurium; outline: as §4
[15] = test system: Trypanosoma cruzi; assay: Antitrypanosomal activity against Trypanosoma cruzi Sylvio X-10 amastigotes infected in African green monkey Vero cells assessed as eradication of amastigotes at 5 uM after 5 days by optical microscopic analysis; type: functional, organism-based; conditions: in the assay text read “after 72 hrs” for “after 5 days”
Outline: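 VERO cells infected with Sylvio X-10 parasites were treated with 5 μM compound and examined by optic microscopy after 72 h of incubation for intracellular amastigotes and trypomastigotes.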

[16] = Stability of the compound in aqueous solution assessed as compound remaining at 1 mM at 37 degC after 1 hr by TLC analysis in presence of rat liver cytosolic fraction; type: ADME; conditions: cytosol, 1000 µM; outline: as §1
[17] = test system: Salmonella typhimurium; assay: Mutagenic activity in Salmonella typhimurium TA1535 at 3.09 to 250 ug/plate by Ames test; type: toxicity, organism-based; conditions: salmonella enterica subsp. enterica serovar typhimurium; outline: as §2

In the case of `Br.C=CCn1c(-c2ccc(Cl)cc2)cs\c1=N/N=C/C=C/c1ccco1.O`, the Activity [1] was “Active”, the Stability [2] was “Stable” and the Activity [3] was “Non-toxic”. For the same molecule, the survival at 107 µmol/kg [4] was 100%, the Activity [5] was “Non-toxic” and the remaining at 1 h, 1000 µM [6] was greater than 95%. The Activity [7] was “Non-toxic”, the remaining at 1 h, 1000 µM [8] was 90% and the Activity [9] was “Non-toxic”. The pIC50 [10] was 5.89, the Time [11] was 26 days and the selectivity ratio [12] was greater than 200. For the same molecule, the Activity [13] was “Non-toxic”, the Activity [14] was “Non-toxic” and the Activity [15] was “Active”. For the same molecule, the Stability [16] was “Stable” and the Activity [17] was “Non-toxic”.

Reference: ChEMBL document CHEMBL3259808, “Optimization of antitrypanosomatid agents: identification of nonmutagenic drug candidates with in vivo activity” (J Med Chem, 2014)
